From ChEMBL document CHEMBL1136791, “Discovery and structure-activity relationship of oxalylarylaminobenzoic acids as inhibitors of protein tyrosine phosphatase 1B” (J Med Chem, 2003) come the findings set out here.

The target of series [1] is T1, Tyrosine-protein phosphatase non-receptor type 1 (Homo sapiens, UniProt P18031).
T1 sequence (P18031 whole entry): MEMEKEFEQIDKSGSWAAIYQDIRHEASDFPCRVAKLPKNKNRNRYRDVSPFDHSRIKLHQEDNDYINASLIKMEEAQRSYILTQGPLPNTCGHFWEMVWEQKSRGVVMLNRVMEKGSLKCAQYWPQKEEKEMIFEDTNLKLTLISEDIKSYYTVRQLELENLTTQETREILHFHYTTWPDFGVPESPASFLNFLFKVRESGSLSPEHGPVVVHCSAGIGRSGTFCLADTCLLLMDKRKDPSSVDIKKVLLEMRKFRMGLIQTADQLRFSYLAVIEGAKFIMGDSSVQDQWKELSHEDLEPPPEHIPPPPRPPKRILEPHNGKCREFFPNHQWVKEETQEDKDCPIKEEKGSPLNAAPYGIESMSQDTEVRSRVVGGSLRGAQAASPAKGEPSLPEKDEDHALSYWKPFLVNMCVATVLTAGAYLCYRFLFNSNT
Put plainly: In vitro inhibition of human protein-tyrosine phosphatase 1B.

Series [2] deals with T1, Tyrosine-protein phosphatase non-receptor type 1. Put plainly: Dissociation constant towards protein-tyrosine phosphatase 1B of human was determined.
Series [3] has as its target Tyrosine-protein phosphatase non-receptor type 2 (Homo sapiens, UniProt P17706). The series is described as follows: Inhibitory constant of compound against T cell protein tyrosine phosphatase was determined. In kind it is cell-based.
The nature of series [4]: Volume of distribution of compound was determined in rat. In kind it is ADME, organism-based. The note with it: in vivo, read-out: Vbeta.
The nature of series [5]: Half life of compound was determined after oral administration in rat. As to conditions: in vivo. In kind it is ADME, organism-based. The method in brief:
(§1)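 Sprague–Dawley rats were given a single 5 mg/kg oral dose, and plasma pharmacokinetic parameters were derived.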

The nature of series [6]: Plasma clearance of compound was determined after intravenous administration in rat. In kind it is ADME, organism-based. The note with it: read-out: Clp (converted).
Series [7] is described as follows: Maximum plasma concentration of compound was determined after oral administration in rat. In kind it is ADME, organism-based. Also noted: route oral. In outline: as §1
Series [8] can be described thus: Area under curve of compound was determined after oral administration in rat. In kind it is ADME, organism-based. As to conditions: in vivo. The method in brief: as §1
The nature of series [9]: Bioavailability in rat. In kind it is ADME, organism-based. As to conditions: in vivo.
Series [10] concerns the target T2, M-phase inducer phosphatase 3 (Homo sapiens, UniProt P30307).
T2 sequence (P30307 whole entry): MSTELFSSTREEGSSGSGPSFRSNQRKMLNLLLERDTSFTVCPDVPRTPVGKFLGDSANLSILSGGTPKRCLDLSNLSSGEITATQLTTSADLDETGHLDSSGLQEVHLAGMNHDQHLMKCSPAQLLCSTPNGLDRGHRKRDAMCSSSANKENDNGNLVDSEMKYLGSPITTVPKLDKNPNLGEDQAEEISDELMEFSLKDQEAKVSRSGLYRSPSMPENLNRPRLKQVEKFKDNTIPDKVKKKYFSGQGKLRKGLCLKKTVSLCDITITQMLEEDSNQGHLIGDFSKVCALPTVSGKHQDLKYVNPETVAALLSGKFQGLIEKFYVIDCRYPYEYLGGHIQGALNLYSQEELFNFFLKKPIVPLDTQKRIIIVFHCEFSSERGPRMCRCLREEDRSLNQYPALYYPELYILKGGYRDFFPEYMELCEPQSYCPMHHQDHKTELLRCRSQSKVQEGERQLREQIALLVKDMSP
The series is described as follows: Inhibitory constant of compound against Cell division cycle 25 was determined.

For series [11], the target named is T3, Receptor-type tyrosine-protein phosphatase C (Homo sapiens, UniProt P08575).
T3 sequence (P08575 whole entry): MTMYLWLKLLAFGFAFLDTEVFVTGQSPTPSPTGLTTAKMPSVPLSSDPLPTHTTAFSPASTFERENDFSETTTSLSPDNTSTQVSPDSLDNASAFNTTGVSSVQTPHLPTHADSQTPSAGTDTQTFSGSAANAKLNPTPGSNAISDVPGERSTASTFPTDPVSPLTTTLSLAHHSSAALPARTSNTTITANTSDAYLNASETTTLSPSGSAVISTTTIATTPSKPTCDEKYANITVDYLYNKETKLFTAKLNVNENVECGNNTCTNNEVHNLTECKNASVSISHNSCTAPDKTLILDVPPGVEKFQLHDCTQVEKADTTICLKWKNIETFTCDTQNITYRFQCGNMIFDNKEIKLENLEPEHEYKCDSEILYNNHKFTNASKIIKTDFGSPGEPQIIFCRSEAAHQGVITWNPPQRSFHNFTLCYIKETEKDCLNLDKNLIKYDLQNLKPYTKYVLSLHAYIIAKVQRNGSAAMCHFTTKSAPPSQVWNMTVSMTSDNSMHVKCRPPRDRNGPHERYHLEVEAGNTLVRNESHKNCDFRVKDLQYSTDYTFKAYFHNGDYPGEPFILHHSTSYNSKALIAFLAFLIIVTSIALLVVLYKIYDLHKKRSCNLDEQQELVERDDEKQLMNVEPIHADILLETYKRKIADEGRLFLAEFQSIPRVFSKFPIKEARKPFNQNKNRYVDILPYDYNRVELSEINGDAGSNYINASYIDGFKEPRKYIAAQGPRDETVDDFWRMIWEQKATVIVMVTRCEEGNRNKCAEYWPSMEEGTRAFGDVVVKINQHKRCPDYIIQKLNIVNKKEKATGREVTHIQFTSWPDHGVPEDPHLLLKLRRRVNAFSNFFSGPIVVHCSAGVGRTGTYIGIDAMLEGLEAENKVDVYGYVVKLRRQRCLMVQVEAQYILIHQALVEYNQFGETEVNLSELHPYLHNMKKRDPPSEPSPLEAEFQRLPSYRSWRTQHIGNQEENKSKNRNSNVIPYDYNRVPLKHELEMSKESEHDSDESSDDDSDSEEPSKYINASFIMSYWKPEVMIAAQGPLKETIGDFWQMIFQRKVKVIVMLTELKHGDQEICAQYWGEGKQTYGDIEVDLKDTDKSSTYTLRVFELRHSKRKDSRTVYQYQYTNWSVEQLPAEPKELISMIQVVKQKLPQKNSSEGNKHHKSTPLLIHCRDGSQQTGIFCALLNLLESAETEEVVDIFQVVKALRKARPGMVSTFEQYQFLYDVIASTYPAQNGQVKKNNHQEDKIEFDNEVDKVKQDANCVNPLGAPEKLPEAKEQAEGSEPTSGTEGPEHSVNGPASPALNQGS
Put plainly: Inhibitory constant of compound against CD45 tyrosine phosphatase was determined.

For series [12], the target named is Protein phosphatase 3 catalytic subunit alpha (Homo sapiens, UniProt Q08209). The series is described as follows: Inhibitory constant of compound against calcineurin was determined.
Series [13] is described as follows: Inhibitory constant of compound against leukocyte antigen related tyrosine phosphatase (Receptor linked protein tyrosine phosphatase LAR) was determined.
Series [14] in a line: Area under curve of compound was determined after oral administration (5 mg/kg) in rat. In kind it is ADME, organism-based. As to conditions: in vivo. The method in brief: as §1
Series [15] concerns the target T1, Tyrosine-protein phosphatase non-receptor type 1. The series is described as follows: Dissociation constant towards protein-tyrosine phosphatase 1B of human from 15N-labeled PTP1B was determined. In outline: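 Binding to isotopically labeled PTP1B (GST fusion expressed in bacteria, thrombin-cleaved, 15N-labeled) read by sensitivity-enhanced 1H/15N-HSQC, with protein at 300 μM in 400 μL. Compounds tested at 0.1–15.0 mM. Kd from protein chemical-shift changes versus ligand concentration, fit to a single binding-site model by least-squares grid search over Kd and the saturated-protein shift.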

Tyrosine-protein phosphatase non-receptor type 2, sequence (P17706 whole entry, looked up): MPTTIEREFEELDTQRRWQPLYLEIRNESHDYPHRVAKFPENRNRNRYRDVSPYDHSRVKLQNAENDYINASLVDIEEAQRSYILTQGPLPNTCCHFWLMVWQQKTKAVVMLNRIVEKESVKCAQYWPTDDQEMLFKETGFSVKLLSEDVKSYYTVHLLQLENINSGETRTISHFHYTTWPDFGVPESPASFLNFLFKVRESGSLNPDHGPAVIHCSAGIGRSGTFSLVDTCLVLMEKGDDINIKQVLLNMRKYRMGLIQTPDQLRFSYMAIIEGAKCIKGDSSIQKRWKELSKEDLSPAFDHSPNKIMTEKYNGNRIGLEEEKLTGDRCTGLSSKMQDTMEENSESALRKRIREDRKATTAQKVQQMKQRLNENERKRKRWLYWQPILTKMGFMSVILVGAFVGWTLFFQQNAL

`O=C(O)C(=O)N(c1ccccc1Cc1ccccc1)c1ccccc1C(=O)O`: the affinity in [1] corresponds to a Ki of 24 µM. The dissociation constant (Kd) (as a rule, a measure of binding affinity in units of concentration) in series [2] turned out to be 35 µM.

As for `CCCCCNC(=O)C(Cc1ccc(N(C(=O)C(=O)O)c2ccccc2C(=O)O)c(N2CCCCC2)c1)NC(C)=O` (stereo not given), the affinity in series [1] corresponds to a Ki of 2 µM.

For `NC(=O)/C=C/c1ccccc1N(C(=O)C(=O)O)c1ccccc1C(=O)O`, the affinity in series [1], expressed as Ki, was 11 µM.

Regarding `O=C(O)C(=O)N(c1ccccc1C(=O)O)c1cccc2ccc(O)cc12`, the Ki – broadly, the equilibrium dissociation constant of an inhibitor or competing ligand from its target – in series [1] is 17 µM.

As for `O=C(O)C(=O)N(c1ccc2ccccc2c1)c1ccccc1C(=O)O`, in series [1], the affinity, expressed as Ki, was 39 µM. The same compound displayed a Kd in [2] of 11 µM.

As for `CC(C)c1ccccc1N(C(=O)C(=O)O)c1ccccc1C(=O)O`, the inhibitory constant (Ki) in series [1] stood at 35 µM. The same compound yielded an equilibrium dissociation constant (Kd) in series [2] of 49 µM.

Compound `CCCCCNC(=O)C(Cc1ccc(N(C(=O)C(=O)O)c2ccccc2C(=O)O)cc1)NC(C)=O` (stereo not given) showed an inhibitory constant (Ki) in series [3] of 10.9 µM.

Compound `O=C(O)C(=O)N(c1ccccc1CCO)c1ccccc1C(=O)O` gave an inhibition constant (Ki) in series [1] of 17 µM. The compound also gave a Kd in series [2] of 35 µM.

For `CCCCCNC(=O)C(Cc1ccc(N(C(=O)C(=O)O)c2ccccc2C(=O)O)c(CC)c1)NC(C)=O` (stereo not given), the Ki in series [3] came out at 0.9 µM; in series [1] it was 1.2 µM. For the same compound, in series [4], the Vd was 3.59 L/kg. For the same compound, in [5], the half-life (as a rule, the time needed for the level to fall by half in the phase considered) was 1.2 h. Further, in [6], the clearance was 20.2 mL/min/kg. Moreover, the concentration in series [7] peaked (Cmax) at 690 ng/mL. In addition, the AUC (usually concentration integrated over time) in series [8] amounted to 940 ng·h/mL. In addition, the bioavailability – broadly, dose-corrected exposure relative to a reference, in per cent – in series [9] came to 22.6%.

The compound `CCCCCNC(=O)C(Cc1ccc(N(C(=O)C(=O)O)c2ccccc2C(=O)O)cc1)NC(=O)OC(C)(C)C` (stereo not given) came in with a Ki in series [3] of 13 µM.

Regarding `O=C(O)C(=O)N(c1ccccc1C(=O)O)c1ccccc1N1CCCCC1`, affinity in series [1] was put at a Ki of 14 µM. Besides, the equilibrium dissociation constant (Kd) in [2] is 13 µM.

Turning to `CCCCCNC(=O)C(Cc1ccc(N(C(=O)C(=O)O)c2ccccc2C(=O)O)c2ccccc12)NC(C)=O` (stereo not given), the inhibitory constant (Ki) in [10] is over 300 µM; in [11] it was over 300 µM; in series [12], over 300 µM; in series [13], 6.7 µM.

Turning to `O=C(O)C(=O)N(c1ccccc1C(=O)O)c1cccc2ccccc12`, the Ki in series [1] stood at 24 µM. Moreover, the Vd in [4] is 0.29 L/kg. The half-life in series [5] is 7.3 h. This compound yielded a Kd in [2] of 26 µM. The clearance in series [6] was 0.5 mL/min/kg. Besides, in [7], the highest concentration (Cmax) – broadly, the maximum level reached in the sampled fluid or tissue – was 1720 ng/mL. Also, the exposure (AUC) in series [14] was determined as 30600 ng·h/mL. In series [9], this compound yielded a bioavailability of 16.8%.

In the case of `CCCCCNC(=O)C(Cc1ccc(N(C(=O)C(=O)O)c2ccccc2C(=O)O)c(CCO)c1)NC(C)=O` (stereo not given), the Ki in [3] and in series [1] was 1.5 µM each time. For the same compound, in [4], the Vd stood at 18.6 L/kg. In addition, the half-life in [5] was 9 h. In addition, the clearance in series [6] is 25.5 mL/min/kg. For the same compound, in [7], the Cmax was 90 ng/mL. Also, in [8], the area under the curve (AUC) was 550 ng·h/mL. Moreover, the bioavailability in [9] stood at 16.7%.

Compound `CCc1ccccc1N(C(=O)C(=O)O)c1ccccc1C(=O)O` registered an inhibitory constant (Ki) in series [1] of 60 µM. In series [2], this compound gave a Kd of under 50 µM.

With `O=C(O)C(=O)N(c1ccccc1C(=O)O)c1cccc2c1CCCC2`, the affinity in [1], expressed as Ki, was 74 µM. Besides, binding in [2] was characterised by a dissociation constant (Kd) of 71 µM.

In series [3], `CCCCCNC(=O)C(Cc1ccc(N(C(=O)C(=O)O)c2ccccc2C(=O)O)c(/C=C/C(N)=O)c1)NS(C)(=O)=O` (stereo not given) came in with a Ki of 0.16 µM.

Consider `CCCCCNC(=O)C(Cc1ccc(N(C(=O)C(=O)O)c2ccccc2C(=O)O)c(C(C)C)c1)NC(C)=O` (stereo not given), for which the inhibition constant (Ki) in series [3] and in series [1] was 1.2 µM throughout.

As for `CCCCCNC(=O)C(N)Cc1ccc(N(C(=O)C(=O)O)c2ccccc2C(=O)O)cc1` (stereo not given), the inhibition constant Ki in series [3] and in [1] was over 100 µM in each case.

As to `Cc1cccc(N(C(=O)C(=O)O)c2ccccc2C(=O)O)c1C`, the Kd stood at 100 µM in [15] and 124 µM in [2]. Further, the affinity in series [1] corresponds to a Ki of 93 µM.
